We go through 2 compounds from ChEMBL document CHEMBL1134314, “Characterization of the 1H-cyclopentapyrimidine-2,4(1H,3H)-dione derivative (S)-CPW399 as a novel, potent, and subtype-selective AMPA receptor full agonist with partial desensitization properties” (J Med Chem, 2001).

The source made the active and inactive calls. The calls are words filed in the database; no cut-off is given here.

Assay [1] addresses Glutamate receptor ionotropic, kainate. The assay is described as follows: Binding affinity towards Ionotropic glutamate receptor kainate in rat brain. The format is tissue-based. The method, boiled down: (§1)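 Radioligand competition binding on native ionotropic glutamate receptors in rat brain membranes. Inactivity was defined at 10^-4 M. Values are means ± SEM of three to four competition experiments, each run in triplicate.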

Assay [2] has as its target Glutamate NMDA receptor (Rattus norvegicus) (UniProt P35439+Q00959+Q00960+Q00961+Q62645+Q8VHN2+Q9R1M7). The assay is described as follows: Binding affinity towards NMDA receptor; not active. The assay is classed as protein-complex assay. In outline:
as §1

Assay [3] is described as follows: Hill slope was determined.
Assay [4] has as its target Glutamate receptor ionotropic, AMPA (Rattus norvegicus, UniProt P19490+P19491+P19492+P19493). The assay is described as follows: Binding affinity towards AMPA receptor in rat brain. The format is tissue-based.

As for `N[C@@H](Cn1c2c(c(=O)[nH]c1=O)CCC2)C(=O)O`, the Ki in assay [1] was 7.94 µM. For the same compound, the NA result in assay [2] is “inactive”. In addition, the Hill coefficient in assay [3] was 0.95 nH [middle of 8 runs].

Turning to `N[C@@H](Cn1c2c(c(=O)[nH]c1=S)CCC2)C(=O)O`, the Ki in assay [1] is above 10 µM; in assay [4] it was 1.37 µM.

The Ki is the equilibrium dissociation constant of an inhibitor or competing ligand from its target.
